# According to PubChem BioAssay AID561 (The Scripps Research Institute Molecular Screening Center, 2006):
# Hit rate of the full screen: of about 65,000 compounds, about 280 (0.43%) were called active.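 The calls were made as follows: active = inhibition above the mean of all tested compounds plus 3 SD (cut at about 52% in these data); inactive = the rest.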 The entries come from a sample that favours actives as a whole.
# Biological target: Nuclear receptor ROR-alpha (Homo sapiens) (UniProt P35398)
# Sequence (P35398 whole entry, looked up): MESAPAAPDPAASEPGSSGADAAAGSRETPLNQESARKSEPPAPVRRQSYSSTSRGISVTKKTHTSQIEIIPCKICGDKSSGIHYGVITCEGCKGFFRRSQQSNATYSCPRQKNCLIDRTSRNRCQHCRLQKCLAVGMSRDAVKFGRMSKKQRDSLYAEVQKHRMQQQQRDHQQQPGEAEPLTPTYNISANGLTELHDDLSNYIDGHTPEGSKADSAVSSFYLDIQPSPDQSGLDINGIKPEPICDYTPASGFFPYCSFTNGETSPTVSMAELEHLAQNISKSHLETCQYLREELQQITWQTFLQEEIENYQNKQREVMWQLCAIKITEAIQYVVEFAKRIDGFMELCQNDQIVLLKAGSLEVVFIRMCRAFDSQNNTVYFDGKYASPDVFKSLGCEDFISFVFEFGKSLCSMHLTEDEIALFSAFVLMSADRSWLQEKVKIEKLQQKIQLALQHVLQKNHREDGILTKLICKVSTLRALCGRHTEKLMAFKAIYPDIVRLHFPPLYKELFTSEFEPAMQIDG
# Assay: suppression of basal RORA-driven reporter transcription – cell-based, luminescence, primary screen (AID 561)
# Settings: CHO-K1 Gal4-RORA LBD luciferase reporter, at 10 µM, stronger effect = higher value
# Method in brief: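 test system = CHO-K1 Gal4-RORA LBD luciferase reporter cells | dosing = 10 µM single point | times = 20 h compound treatment, 37 °C | signal = luciferase luminescence | read-out = % inhibition of basal luciferase versus +RORA/-RORA DMSO controls | benchmarks = mock-transfected cells as 100%, +RORA DMSO cells as 0% | replicates = tested once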
row,Compound,inhibition
1,CCOc1ccccc1NC(=O)CCN1CCN(S(=O)(=O)c2ccc(OC)cc2)CC1,0.6% (inactive)
2,CCC(=O)Oc1cccc(C(=O)Nc2ccc(-c3nnc(-c4ccco4)o3)cc2)c1,-112% (inactive)
3,COC(=O)C(C)C1Sc2ccccc2NC1=O (stereo unspecified),13.2% (inactive)
4,Cc1noc(C)c1S(=O)(=O)Nc1ccc(C(=O)O)cc1,-7.4% (inactive)
5,O=c1cc(-c2ccccc2)nc(N2CCCCC2)[nH]1,-0.2% (inactive)
6,CC1CN(c2cc(=O)n(-c3cccc(Br)c3)c(=O)[nH]2)CC(C)O1 (stereo unspecified),29.5% (inactive)
7,Cc1ccc(F)cc1NC(=O)Cc1nn(C)c(=O)c2ccccc12,53.5% (active)
8,Cc1cccc2nc(CNc3ccc(F)cc3)cn12,-1% (inactive)
9,Oc1ccc(Cl)cc1/C=N/c1nc2ccccc2[nH]1,-51.7% (inactive)
10,C#CCNc1nc(C(C)C)nc2c1nnn2Cc1ccccc1F,-1.9% (inactive)
11,O=C(NCc1ccc2c(c1)OCO2)c1ccc2c(c1)C(=O)N(CC1CCCO1)C2=O (stereo unspecified),4.9% (inactive)
12,OC1CN=C2Sc3ccccc3N2C1 (stereo unspecified),10.5% (inactive)
13,COc1ccc(OC)c(Nc2nc(-c3ccc(O)c(O)c3)cs2)c1,74.4% (active)
14,O=C(CSc1nc2ccccc2[nH]1)c1cccs1,-56.5% (inactive)
15,Cc1ccc(C(c2nnnn2C(C)(C)C)N2CCc3ccccc3C2)cc1 (stereo unspecified),-0.2% (inactive)
16,O=C(NCc1ccccn1)c1c(O)c2c([nH]c1=O)CCCC2,9.5% (inactive)
17,Clc1ccc(C2CC(c3cccs3)n3ncnc3N2)cc1Cl (stereo unspecified),-4.7% (inactive)
18,Cc1ccccc1CSc1nnc(-c2cccnc2)n1N,7.1% (inactive)
19,CC(=O)Nc1ccc(S(=O)(=O)N2CCN(CCCOc3cc(C)ccc3C)CC2)cc1,13.3% (inactive)
20,O=c1[nH]c(-c2ccccc2)c(-c2ccccc2)[nH]1,23.5% (inactive)
21,CCCc1[nH]nc2c1C(c1ccc(OC)c(Cn3nc(C)c(Br)c3C)c1)C(C#N)=C(N)O2 (stereo unspecified),27.5% (inactive)
22,CCC(=O)NC(=Nc1nc2ccccc2s1)NC(=O)CC,-48.7% (inactive)
23,COc1ccc(Cl)cc1S(=O)(=O)Nc1cccc(C(=O)O)c1,2.9% (inactive)
24,COc1ccccc1C1/C(=C(/O)c2ccc(C)cc2)C(=O)C(=O)N1Cc1ccco1 (stereo unspecified),-17.5% (inactive)

row,Compound,inhibition
1,Cn1c(=O)c(C(=O)Nc2ncccn2)c(O)c2ccccc21,-61% (inactive)
2,CCn1c(=N)c(S(=O)(=O)c2ccc(F)cc2)cc2c(=O)n3ccccc3nc21,13.5% (inactive)
3,COc1ccc(NC(=O)c2cccc(NC(=O)c3ccco3)c2)c(OC)c1,-19% (inactive)
4,COc1cccc(C2/C(=C(/O)c3ccncc3)C(=O)C(=O)N2CCCN(C)C)c1 (stereo unspecified),17% (inactive)
5,COC(=O)c1ccc(C2NC(=O)NC(C)=C2C(=O)N(C)C)cc1 (stereo unspecified),29.5% (inactive)
6,O=c1c2ccccc2oc2nc(C3CCCCC3)n(Cc3ccco3)c(=O)c12,2.7% (inactive)
7,CC1(C)CC(CCC(=O)Nc2ccccc2Cl)C(=O)O1 (stereo unspecified),6.6% (inactive)
8,CC(=O)c1ccc(NC(=O)N[C@@H](Cc2ccccc2)C(=O)O)cc1,16.7% (inactive)
9,O=C(Nc1ccc2c(c1)OCO2)C1CC(c2c(F)cccc2Cl)=NO1 (stereo unspecified),-2.1% (inactive)
10,COc1ccc(N=Cc2c(O)[nH]c3ccccc23)cc1OC,-55.7% (inactive)
11,COc1ccc(-c2nn(-c3ccccc3)cc2C(=O)Nc2nc(CC(C)=O)ns2)cc1,-0.5% (inactive)
12,CCOC(=O)c1ccc(NC(=O)Cn2nnc(-c3ccc(C)cc3)n2)cc1,-41.7% (inactive)
13,O=C(CC1NCCNC1=O)Nc1ccc(Oc2ccccc2)cc1 (stereo unspecified),-7.9% (inactive)
14,COc1cccc(N2CCN(C(=O)C3CCCN(S(=O)(=O)c4cnc[nH]4)C3)CC2)c1 (stereo unspecified),4.9% (inactive)
15,CC1CN(C(=O)CN2C(=O)NC(C)(c3ccccc3)C2=O)CC(C)O1 (stereo unspecified),11.6% (inactive)
16,CN(C)c1nc(N)nc(CSc2nnnn2-c2cccc3ccccc23)n1,53.2% (active)
17,COc1ccccc1CNC(=O)C1CCCN(S(=O)(=O)c2cccc3cccnc23)C1 (stereo unspecified),5.2% (inactive)
18,O=C(Cc1c(F)cccc1Cl)N1CCN(C(=O)c2ccco2)CC1,14.5% (inactive)
19,COc1ccc(-c2cc(C(F)(F)F)nc(S(C)(=O)=O)n2)cc1OC,60.9% (active)
20,Cc1noc(C)c1COC(=O)Cn1c(C)nc2ccccc21,-0.6% (inactive)
21,COCCCNC(=O)Cn1cc(C(=O)C2CC2)c2ccccc21,-7.6% (inactive)
22,O=C(NCc1ccccc1)C1C(=O)N(Cc2ccccc2)C(=O)C1C1(O)CCCC1 (stereo unspecified),13% (inactive)
23,Cc1cc(C)nc(N2CCN(c3ncnc4c3oc3ccccc34)CC2)n1,7.6% (inactive)
24,CCOc1cccc(-c2nn3c(-c4ccccn4)nnc3s2)c1,-0.6% (inactive)

row,Compound,inhibition
1,Cc1cc(C)nc(NC(=O)Nc2ccccc2C(F)(F)F)n1,-29% (inactive)
2,COc1ccccc1NC(=O)c1ccc(C)s1,-48.9% (inactive)
3,CCS(=O)(=O)n1nc(-c2ccc(OC)cc2)nc1SC,-52.4% (inactive)
4,CS(=O)(=O)c1ccc2nc(NC(=O)C3C4C=CC(C4)C3C(=O)O)sc2c1 (stereo unspecified),0.6% (inactive)
5,O=C(CN1C(=O)c2ccccc2S1(=O)=O)N1CCc2ccccc21,37.4% (inactive)
6,CCS(=O)(=O)N1CCCC(C(=O)NCc2ccc(C)cc2)C1 (stereo unspecified),5.2% (inactive)
7,Cc1oc2nc(SCC(=O)NCc3cccnc3)nc(N)c2c1C,72.8% (active)
8,CC(=O)Nc1ccn(Cc2c(F)cccc2Cl)n1,-27.2% (inactive)
9,CC(C)(C)NC(=O)Cn1nnc(-c2ccccc2Cl)n1,-65.9% (inactive)
10,Cc1ccc2nc(NC(=O)C3CCN(S(=O)(=O)c4ccc5c(c4)oc(=O)n5C)CC3)sc2c1,-2.8% (inactive)
11,CCOC(=O)C1=C(CC)Nc2ccccc2N=C1NC(=O)c1cccc(S(=O)(=O)N2CCCC2)c1,-0.9% (inactive)
12,O=C(CC1OC(=O)c2ccccc21)NC1CCCCC1 (stereo unspecified),7.6% (inactive)
13,COC(=O)c1ccc(NC(=O)c2ccco2)cc1,-77.4% (inactive)
14,Cc1cc(C(=O)OCC(=O)NCc2ccco2)c(C)n1-c1ccccc1,-61.4% (inactive)
15,COC(=O)CCSc1nccn1Cc1ccccc1,7.6% (inactive)
16,COc1ccc(CN(C(=O)c2cccs2)c2nccs2)cc1OC,-6.9% (inactive)
17,C=CCOc1nc2c(c(=O)n(C)c(=O)n2C)n1Cc1ccc(Cl)cc1Cl,63.5% (active)
18,CC1(C)NC(=O)N(CCOc2cccc(Oc3ccccc3)c2)C1=O,-0.4% (inactive)
19,COc1ccc(-c2noc(-c3cccc(OC)c3OC)n2)cc1OC,-89.8% (inactive)
20,COc1ccccc1-n1nnnc1S(=O)(=O)Cc1ccc(Cl)cc1,54.4% (active)
21,CCOC(=O)CCCNC(=O)CN1C(=O)NC(CCc2ccccc2)C1=O (stereo unspecified),-7.9% (inactive)
22,CCOC(=O)C1=C(C)NC(C)=C(C(=O)OCC)C1C1=COCCO1,7.2% (inactive)
23,Fc1ccc2[nH]c3c(N4CCSCC4)ncnc3c2c1,80.8% (active)
24,COc1cc(C2C(C(=O)Nc3ccccc3OC)=C(C)Nc3ncnn32)ccc1O (stereo unspecified),-9.5% (inactive)

row,Compound,inhibition
1,CCOc1ccc(S(=O)(=O)N(CC(=O)O)c2ccccc2)cc1,0% (inactive)
2,COc1ccc(C(=O)Nc2ccc3c(c2)OCO3)cc1OC,-69.8% (inactive)
3,Cc1ccsc1C(=O)OCC(=O)c1cc(C)n(CC2CCCO2)c1C (stereo unspecified),85.1% (active)
4,O=C(Nc1nc(-c2ccncc2)cs1)C1COc2ccccc2O1 (stereo unspecified),-15.8% (inactive)
5,Cc1ccc(NC(=O)NCC(c2cccnc2)N2CCOCC2)cc1 (stereo unspecified),20.8% (inactive)
6,CC(C)C[C@H](NC(=O)Nc1cccc(C(F)(F)F)c1)C(=O)O,11.1% (inactive)
7,O=C(CCC(=O)c1cccs1)NCc1ccccc1,2.2% (inactive)
8,CC(C)Cc1cc(C(=O)NCCc2ccccc2)no1,-23.2% (inactive)
9,CC(=O)Nc1ccc(-c2cn3cccnc3n2)cc1,-27% (inactive)
10,CN(c1ccccc1)c1ccc(/C=c2\s/c(=C(/C#N)C(=O)C(C)(C)C)n(Cc3ccco3)c2=O)cc1,11.3% (inactive)
11,CCOC(=O)c1nc(-c2ccc3c(c2)OCO3)[nH]c1C,-66.7% (inactive)
12,O=C(C1CCC1)N1CCc2cc(S(=O)(=O)NCc3cccnc3)ccc21,-16.5% (inactive)
13,Nc1ccc(-c2nnc(-c3ccc(-c4ccccc4)cc3)o2)cc1,-60.7% (inactive)
14,CCN(CC)S(=O)(=O)c1cc(C(=O)Nc2ccccn2)ccc1C,-59.6% (inactive)
15,CC(C)CCNc1nc(N2CCCC2)c2c(c1C#N)CCN(C)C2,-5.2% (inactive)
16,CC[C@H]1CN2CCc3cc(OC)c(OC)cc3[C@@H]2C[C@@H]1C[C@H]1NCCc2cc(OC)c(OC)cc21,95.3% (active)
17,N#Cc1nc(Cc2ccccc2)oc1NCCc1ccccc1,-54.1% (inactive)
18,COc1ccc(OC)c(NC(=O)Cn2c(=O)oc3ccccc32)c1,-7.4% (inactive)
19,Fc1ccc2[nH]c3c(N4CCN(Cc5ccc6c(c5)OCO6)CC4)ncnc3c2c1,86.3% (active)
20,Cn1c(SCc2c(F)cccc2Cl)nnc1-c1cnccn1,-62.8% (inactive)
21,Cc1ccc(-n2ncc3c2ncn2nc(-c4ccco4)nc32)c(C)c1,-10.8% (inactive)
22,CCOc1ccc(Nc2oc(Cc3ccccc3)nc2C#N)cc1,-25.7% (inactive)
23,Cc1ccc(Cc2nc(-c3cccc(C)c3)no2)cc1,-51.5% (inactive)
24,OCCCN1c2ccccc2Nc2nnc(-c3ccccc3)cc21,-56.8% (inactive)
